In ChEMBL document CHEMBL2169837 (J Med Chem, 2012):
Values after ≈ are worked out from the molar mass of the structure shown. Active and inactive are the calls of the source. The rule behind the calls is not given here.

Legend:
Homo sapiens = species on record: Homo sapiens; assay: Selectivity ratio of Ki for human oxytocin receptor to Ki for human vasopressin V2 receptor
Oxytocin receptor [1] = target: T1, Oxytocin receptor (Homo sapiens, UniProt P30559); assay: Displacement of [3H]-AVP from human oxytocin receptor expressed in CHO cells after 30 mins; assay type: cell-based
T1 sequence (P30559 whole entry): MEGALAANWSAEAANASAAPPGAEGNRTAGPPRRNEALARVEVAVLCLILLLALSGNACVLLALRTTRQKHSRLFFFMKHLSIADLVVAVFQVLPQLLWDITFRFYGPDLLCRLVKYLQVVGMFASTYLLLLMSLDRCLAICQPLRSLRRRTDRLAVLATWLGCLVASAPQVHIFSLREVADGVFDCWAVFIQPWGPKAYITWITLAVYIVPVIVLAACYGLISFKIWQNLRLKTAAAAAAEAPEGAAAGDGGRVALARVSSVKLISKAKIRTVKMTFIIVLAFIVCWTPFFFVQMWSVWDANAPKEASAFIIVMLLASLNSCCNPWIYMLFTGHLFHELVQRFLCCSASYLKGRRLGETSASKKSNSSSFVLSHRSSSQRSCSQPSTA

[2] = target: T2, Vasopressin V1b receptor (Homo sapiens) (UniProt P47901); assay: Displacement of [3H]-AVP from human vasopressin V1b receptor expressed in CHO cells at 10 uM after 30 mins; assay type: cell-based
T2 sequence (whole entry): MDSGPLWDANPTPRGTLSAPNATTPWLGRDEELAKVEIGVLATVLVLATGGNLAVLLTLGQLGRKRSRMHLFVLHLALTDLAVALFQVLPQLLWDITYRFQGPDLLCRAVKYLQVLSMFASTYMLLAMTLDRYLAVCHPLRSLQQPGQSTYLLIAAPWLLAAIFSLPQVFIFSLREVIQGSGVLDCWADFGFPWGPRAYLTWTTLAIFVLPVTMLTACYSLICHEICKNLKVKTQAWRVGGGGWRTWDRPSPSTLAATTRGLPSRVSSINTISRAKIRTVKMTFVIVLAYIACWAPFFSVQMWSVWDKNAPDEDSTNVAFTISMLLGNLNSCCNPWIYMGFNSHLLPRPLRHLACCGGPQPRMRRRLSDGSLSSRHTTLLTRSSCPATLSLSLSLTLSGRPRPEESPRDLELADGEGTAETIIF
How it was run: (§1)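 Human OTR, V1aR or V1bR membranes from CHO cells, [3H]-AVP displacement with compound at a single 10 μM concentration, 30 min at 30 °C in Tris-HCl pH 7.4/MgCl2/BSA buffer.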

Vasopressin V1b receptor = target: T3, Vasopressin V1b receptor (Homo sapiens, UniProt P47901); assay: Displacement of [3H]-AVP from human vasopressin V1b receptor expressed in CHO cells after 30 mins; assay type: cell-based
T3 sequence (P47901 whole entry): T2 sequence (whole entry)

Vasopressin V1a receptor [3] = target: T4, Vasopressin V1a receptor (Homo sapiens, UniProt P37288); assay: Displacement of [3H]-AVP from human vasopressin V1a receptor expressed in CHO cells at 10 uM after 30 mins; assay type: cell-based; how it was run: as §1
Target sequence in this assay (P37288 whole entry, looked up): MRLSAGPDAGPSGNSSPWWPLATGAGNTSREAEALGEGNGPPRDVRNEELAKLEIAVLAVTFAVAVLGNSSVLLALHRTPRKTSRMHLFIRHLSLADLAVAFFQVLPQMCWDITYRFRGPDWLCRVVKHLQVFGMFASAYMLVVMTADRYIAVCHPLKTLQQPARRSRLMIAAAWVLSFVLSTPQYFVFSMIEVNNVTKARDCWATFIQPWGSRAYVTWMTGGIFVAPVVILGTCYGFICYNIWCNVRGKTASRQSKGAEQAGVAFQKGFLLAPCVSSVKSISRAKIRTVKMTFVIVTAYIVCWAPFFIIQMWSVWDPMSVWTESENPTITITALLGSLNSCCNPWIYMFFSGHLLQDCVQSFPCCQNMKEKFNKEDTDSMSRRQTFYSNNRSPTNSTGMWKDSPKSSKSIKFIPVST

Vasopressin V1a receptor [4] = target: T4, Vasopressin V1a receptor; assay: Displacement of [3H]-AVP from human vasopressin V1a receptor expressed in CHO cells after 30 mins; assay type: cell-based
Target sequence in this assay (P37288 whole entry): as the sequence (P37288 whole entry, looked up) above

Vasopressin V2 receptor [5] = target: T5, Vasopressin V2 receptor (Homo sapiens, UniProt P30518); assay: Binding affinity to SNAP-tagged vasopressin V2 receptor expressed in HEK293 cells after 1 hr by TR-FRET assay; assay type: cell-based
T5 sequence (P30518 whole entry): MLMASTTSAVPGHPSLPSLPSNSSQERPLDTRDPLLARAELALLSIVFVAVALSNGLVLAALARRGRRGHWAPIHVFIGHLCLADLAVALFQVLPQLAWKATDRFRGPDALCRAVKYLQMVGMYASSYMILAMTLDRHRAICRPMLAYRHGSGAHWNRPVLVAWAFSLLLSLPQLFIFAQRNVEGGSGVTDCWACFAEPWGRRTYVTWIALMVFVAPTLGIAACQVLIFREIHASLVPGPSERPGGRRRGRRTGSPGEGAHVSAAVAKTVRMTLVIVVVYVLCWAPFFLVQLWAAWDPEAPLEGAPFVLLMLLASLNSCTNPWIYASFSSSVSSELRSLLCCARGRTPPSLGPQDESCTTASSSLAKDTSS
How it was run: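 HEK 293T cells electroporated with SNAP-tag–V2R and grown 48 h. Receptor labeled 1 h at 37 °C with SNAP-Lumi4-Tb (100 nM) or SNAP-RED (300 nM), then washed. Rising fluorescent-ligand concentrations added and incubated overnight at 4 °C. TR-FRET read with excitation 340 nm, emission 620/665 nm. Nonspecific binding taken with 10 μM unlabeled ligand. Kd from saturation, three experiments in triplicate.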

Vasopressin V2 receptor [6] = target: T5, Vasopressin V2 receptor; assay: Antagonist activity at human vasopressin V2 receptor expressed in CHO cells assessed as inhibition of AVP-induced cAMP accumulation after 30 mins by TR-FRET based HTRF assay; assay type: functional, cell-based
How it was run: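 CHO cells stably expressing human V2R, 5 × 10^3 per well on polyornithine, used 24 h after seeding. Incubated 30 min at 37 °C with compound (10−12 to 10−5 M) plus phosphodiesterase inhibitor RO 201724 0.1 mM. Antagonist mode run with 1 nM AVP. Cells lysed and cAMP read by HTRF (TR-FRET). Kact/Kinact from three independent experiments in triplicate, mean ± SEM.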

Vasopressin V2 receptor [7] = target: T5, Vasopressin V2 receptor; assay: Agonist activity at human vasopressin V2 receptor expressed in CHO cells assessed as cAMP accumulation after 30 mins by TR-FRET based HTRF assay; assay type: functional, cell-based
How it was run: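 CHO cells stably expressing human V2R, 5 × 10^3 per well on polyornithine, used 24 h after seeding. Cells lysed and cAMP read by HTRF (TR-FRET). Kact/Kinact from three independent experiments in triplicate, mean ± SEM.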

Vasopressin V2 receptor [8] = target: T5, Vasopressin V2 receptor; assay: Displacement of [3H]-AVP from human vasopressin V2 receptor expressed in CHO cells after 30 mins; assay type: cell-based
Oxytocin receptor [9] = target: T1, Oxytocin receptor; assay: Binding affinity to oxytocin receptor
How it was run: (§2)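 Membranes (5 μg protein) from CHO cells stably expressing human V2R, V1aR, V1bR or OTR. Incubated 30 min at 30 °C in 50 mM Tris-HCl pH 7.4, 5 mM MgCl2, 1 mg/mL BSA with [3H]-AVP (1−2 nM) and competitor from 100 pM to 100 μM. Nonspecific binding with 10 μM AVP. GF/C filtration; Ki by nonlinear least-squares regression. Triplicate, at least three membrane batches.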

Vasopressin V1a receptor [10] = target: T4, Vasopressin V1a receptor; assay: Binding affinity to vasopressin V1a receptor; how it was run: as §2
Target sequence in this assay (P37288 whole entry): as the sequence (P37288 whole entry, looked up) above

[11] = Solubility of the compound in HEPES buffer at pH 7.4 after 24 hrs; assay type: physicochemical
How it was run: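 Solubility measured in pH 7.4 HEPES buffer after 24 h incubation at 22 °C.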

Ratio Ki (Homo sapiens)	Ki (Oxytocin receptor [1]) [nM]	inhibition [2] [%]	Ki (Vasopressin V1b receptor) [nM]	inhibition (Vasopressin V1a receptor [3]) [%]	Ki (Vasopressin V1a receptor [4]) [nM]	Kd (Vasopressin V2 receptor [5]) [nM]	Kb (Vasopressin V2 receptor [6]) [nM]	inhibition (Vasopressin V2 receptor [6])	Activity (Vasopressin V2 receptor [7])	Ki (Vasopressin V2 receptor [8]) [nM]	Ki (Oxytocin receptor [9]) [nM]	Ki (Vasopressin V1a receptor [10]) [nM]	solubility at 24 h [11] [µM]	Compound
25	665	< 50	> 10000	< 50	> 10000	11.1	0.78	Dose-dependent effect	inactive	26.1				O=C(CCC(=O)NC1CCCN(C(=O)c2ccc(NC(=O)c3ccccc3-c3ccccc3)cc2)c2ccccc21)NCc1cn(CCOCCOCCOCCNC(=S)Nc2ccc(-c3c4ccc(=O)cc-4oc4cc(O)ccc34)c(C(=O)O)c2)nn1 (centres undefined)
							2.03	Dose-dependent effect	inactive	12.7			3.7 (≈ 4.23 µg/mL)	CCN(CC)c1ccc2c(-c3ccc(S(=O)(=O)N4CCN(CCC(=O)NC5CCCN(C(=O)c6ccc(NC(=O)c7ccccc7-c7ccccc7)cc6)c6ccccc65)CC4)cc3S(=O)(=O)[O-])c3ccc(=[N+](CC)CC)cc-3oc2c1 (centres undefined)
							8.91	Dose-dependent effect	inactive	16.8			6.2 (≈ 7.47 µg/mL)	CCN(CC)c1ccc2c(-c3ccc(S(=O)(=O)NCCOCCOCCOCCC(=O)NC4CCCN(C(=O)c5ccc(NC(=O)c6ccccc6-c6ccccc6)cc5)c5ccccc54)cc3S(=O)(=O)[O-])c3ccc(=[N+](CC)CC)cc-3oc2c1 (centres undefined)
							3.8	Dose-dependent effect	inactive	25.3			2.1 (≈ 2.1 µg/mL)	CCN(CC)c1ccc2c(-c3ccc(S(=O)(=O)NC4CCCN(C(=O)c5ccc(NC(=O)c6ccccc6-c6ccccc6)cc5)c5ccccc54)cc3S(=O)(=O)[O-])c3ccc(=[N+](CC)CC)cc-3oc2c1 (centres undefined)

The next lines start with the molecule.

Compound	Ratio Ki (Homo sapiens)	Ki (Oxytocin receptor [1]) [nM]	inhibition [2] [%]	Ki (Vasopressin V1b receptor) [nM]	inhibition (Vasopressin V1a receptor [3]) [%]	Ki (Vasopressin V1a receptor [4]) [nM]	Kd (Vasopressin V2 receptor [5]) [nM]	Kb (Vasopressin V2 receptor [6]) [nM]	inhibition (Vasopressin V2 receptor [6])	Activity (Vasopressin V2 receptor [7])	Ki (Vasopressin V2 receptor [8]) [nM]	Ki (Oxytocin receptor [9]) [nM]	Ki (Vasopressin V1a receptor [10]) [nM]	solubility at 24 h [11] [µM]
Cc1ccccc1C(=O)Nc1ccc(C(=O)N2CCCC(N(C)C)c3ccccc32)cc1 (centres undefined) [MOZAVAPTAN]									Dose-dependent effect	inactive		660	195	
CCN1/C(=C/C=C/C=C/C2=[N+](CC)c3ccc(S(=O)(=O)[O-])cc3C2(C)C)C(C)(CCCC(=O)NCCOCCOCCOCCOCCOCCOCCn2cc(CNC(=O)CCC(=O)NC3CCCN(C(=O)c4ccc(NC(=O)c5ccccc5-c5ccccc5)cc4)c4ccccc43)nn2)c2cc(S(=O)(=O)O)ccc21 (centres undefined)							2.53	0.54	Dose-dependent effect	inactive	14.2			
CCN1/C(=C/C=C/C=C/C2=[N+](CC)c3ccc(S(=O)(=O)[O-])cc3C2(C)C)C(C)(CCCC(=O)NCCOCCOCCOCCn2cc(CNC(=O)CCC(=O)NC3CCCN(C(=O)c4ccc(NC(=O)c5ccccc5-c5ccccc5)cc4)c4ccccc43)nn2)c2cc(S(=O)(=O)O)ccc21 (centres undefined)		808	< 50	> 10000		1750	2.33	0.1	Dose-dependent effect	inactive	9.02			
